Results as given in ChEMBL document CHEMBL1127608, “Non-peptide fibrinogen receptor antagonists. 2. Optimization of a tyrosine template as a mimic for Arg-Gly-Asp” (J Med Chem, 1994).
Values belong to the compound of their own block, whether it stands above or below them. Peptide text beside a SMILES is read from it.

Legend:
Integrin alpha-V/beta-3 [1] = biological target: T1, Integrin alpha-V/beta-3 (Homo sapiens, UniProt P05106+P06756); test: Inhibition of human umbilical vein endothelial cell adhesion to fibrinogen; assay type: functional, cell-based
Integrin alpha-V/beta-3 [2] = biological target: T1, Integrin alpha-V/beta-3; test: Inhibition of human umbilical vein endothelial cell adhesion to vitronectin; assay type: functional, cell-based
Integrin alpha-5/beta-1 = Integrin alpha-5/beta-1 (Homo sapiens, UniProt P05556+P08648); test: (§1) Inhibition of human umbilical vein endothelial cell adhesion to fibronectin; assay type: functional, cell-based
[3] = biological target: T2, Integrin alpha-IIb/beta-3 (Homo sapiens, UniProt P05106+P08514); test: Inhibition of platelet aggregation as the concentration necessary to inhibit the change in light.; assay type: functional
In short: (§2)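 Human gel-filtered platelets at 2 × 10^8/mL were mixed with 0.1 mg/mL human fibrinogen, 1 mM CaCl2 and compound, then aggregated with 10 µM ADP. Light transmittance was compared between control and treated samples.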
Target sequence in this assay (P05106 27-788 limits assumed): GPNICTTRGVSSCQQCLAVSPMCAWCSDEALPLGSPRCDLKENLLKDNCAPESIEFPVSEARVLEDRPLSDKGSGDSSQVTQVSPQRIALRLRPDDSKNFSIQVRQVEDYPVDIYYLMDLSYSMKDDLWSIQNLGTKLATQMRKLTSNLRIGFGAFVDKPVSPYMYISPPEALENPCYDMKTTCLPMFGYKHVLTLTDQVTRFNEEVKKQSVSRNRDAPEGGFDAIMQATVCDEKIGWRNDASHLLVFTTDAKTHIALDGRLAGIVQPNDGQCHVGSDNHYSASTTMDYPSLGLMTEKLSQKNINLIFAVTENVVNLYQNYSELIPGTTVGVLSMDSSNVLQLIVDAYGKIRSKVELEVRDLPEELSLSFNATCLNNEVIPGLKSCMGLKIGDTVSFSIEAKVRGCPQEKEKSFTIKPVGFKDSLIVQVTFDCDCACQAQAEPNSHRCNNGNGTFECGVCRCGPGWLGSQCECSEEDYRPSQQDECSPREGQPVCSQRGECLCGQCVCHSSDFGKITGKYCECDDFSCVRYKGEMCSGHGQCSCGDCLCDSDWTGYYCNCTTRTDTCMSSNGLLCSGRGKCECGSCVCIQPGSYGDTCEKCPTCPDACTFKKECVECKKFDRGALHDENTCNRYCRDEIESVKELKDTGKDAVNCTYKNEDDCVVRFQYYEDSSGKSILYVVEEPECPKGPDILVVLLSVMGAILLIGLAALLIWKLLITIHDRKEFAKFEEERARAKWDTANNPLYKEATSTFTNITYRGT
Target sequence in this assay (P08514 32-887 limits assumed): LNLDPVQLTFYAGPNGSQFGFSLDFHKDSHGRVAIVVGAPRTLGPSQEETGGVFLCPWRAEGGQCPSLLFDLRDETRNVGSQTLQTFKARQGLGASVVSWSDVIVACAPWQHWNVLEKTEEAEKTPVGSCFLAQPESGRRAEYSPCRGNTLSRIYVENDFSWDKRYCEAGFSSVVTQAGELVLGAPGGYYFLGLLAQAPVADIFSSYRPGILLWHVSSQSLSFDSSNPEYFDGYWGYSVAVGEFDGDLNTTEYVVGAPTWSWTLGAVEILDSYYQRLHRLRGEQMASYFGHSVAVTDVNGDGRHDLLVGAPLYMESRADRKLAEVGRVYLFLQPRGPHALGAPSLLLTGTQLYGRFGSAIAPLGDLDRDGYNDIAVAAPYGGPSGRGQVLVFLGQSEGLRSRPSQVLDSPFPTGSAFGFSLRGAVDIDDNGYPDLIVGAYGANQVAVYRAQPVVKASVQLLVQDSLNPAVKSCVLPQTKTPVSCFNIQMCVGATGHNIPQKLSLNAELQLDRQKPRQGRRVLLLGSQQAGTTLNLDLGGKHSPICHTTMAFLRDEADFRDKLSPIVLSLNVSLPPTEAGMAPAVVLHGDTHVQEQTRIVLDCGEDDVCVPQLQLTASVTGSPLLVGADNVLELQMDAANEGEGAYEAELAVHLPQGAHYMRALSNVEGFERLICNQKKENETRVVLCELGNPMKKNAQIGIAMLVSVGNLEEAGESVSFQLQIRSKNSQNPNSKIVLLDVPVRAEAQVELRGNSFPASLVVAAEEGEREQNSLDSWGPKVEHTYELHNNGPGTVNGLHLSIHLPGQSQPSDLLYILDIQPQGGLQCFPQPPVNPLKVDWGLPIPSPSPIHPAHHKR
Target sequence in this assay (P08514 891-1039 limits assumed): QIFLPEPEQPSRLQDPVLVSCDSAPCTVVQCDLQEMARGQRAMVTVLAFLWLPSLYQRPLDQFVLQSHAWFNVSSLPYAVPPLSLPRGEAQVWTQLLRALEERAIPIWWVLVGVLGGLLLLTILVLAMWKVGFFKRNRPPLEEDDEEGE

[4] = as §1; assay type: functional, cell-based
[5] = biological target: T2, Integrin alpha-IIb/beta-3; test: Inhibition of platelet aggregation by change in light transmittance at 300 uM; assay type: functional; in short: as §2

T1 sequence (P05106 27-788 limits assumed): as the sequence (P05106 27-788 limits assumed) above
T1 sequence (P06756 31-889 limits assumed): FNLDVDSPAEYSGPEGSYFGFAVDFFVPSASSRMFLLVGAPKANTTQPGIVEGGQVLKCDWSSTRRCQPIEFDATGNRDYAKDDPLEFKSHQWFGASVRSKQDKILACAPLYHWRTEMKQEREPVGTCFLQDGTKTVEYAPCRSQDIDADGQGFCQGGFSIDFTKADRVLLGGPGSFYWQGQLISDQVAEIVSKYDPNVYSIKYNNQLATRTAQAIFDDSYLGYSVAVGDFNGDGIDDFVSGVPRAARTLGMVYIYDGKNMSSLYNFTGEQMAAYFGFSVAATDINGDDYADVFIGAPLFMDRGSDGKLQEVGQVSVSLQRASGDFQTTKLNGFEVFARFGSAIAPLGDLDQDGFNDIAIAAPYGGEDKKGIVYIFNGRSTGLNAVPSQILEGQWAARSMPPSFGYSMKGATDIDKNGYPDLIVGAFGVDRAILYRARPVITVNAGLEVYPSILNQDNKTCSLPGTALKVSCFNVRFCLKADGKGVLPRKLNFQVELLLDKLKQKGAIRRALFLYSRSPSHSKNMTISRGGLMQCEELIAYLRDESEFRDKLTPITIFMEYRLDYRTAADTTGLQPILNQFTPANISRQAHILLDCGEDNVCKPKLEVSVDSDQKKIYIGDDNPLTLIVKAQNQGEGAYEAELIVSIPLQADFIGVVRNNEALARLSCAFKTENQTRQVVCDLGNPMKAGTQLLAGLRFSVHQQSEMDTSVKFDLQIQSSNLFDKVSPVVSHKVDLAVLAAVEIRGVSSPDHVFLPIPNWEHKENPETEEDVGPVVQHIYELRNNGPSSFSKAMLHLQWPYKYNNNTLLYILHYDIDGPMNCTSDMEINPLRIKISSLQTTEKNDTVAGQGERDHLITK
T1 sequence (P06756 891-1048 limits assumed): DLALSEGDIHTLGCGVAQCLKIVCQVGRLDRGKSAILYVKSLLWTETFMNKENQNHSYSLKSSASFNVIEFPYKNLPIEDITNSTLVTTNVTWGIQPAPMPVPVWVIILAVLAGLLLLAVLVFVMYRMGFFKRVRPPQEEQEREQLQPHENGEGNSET
Integrin alpha-5/beta-1, sequence (P05556 21-798 limits assumed): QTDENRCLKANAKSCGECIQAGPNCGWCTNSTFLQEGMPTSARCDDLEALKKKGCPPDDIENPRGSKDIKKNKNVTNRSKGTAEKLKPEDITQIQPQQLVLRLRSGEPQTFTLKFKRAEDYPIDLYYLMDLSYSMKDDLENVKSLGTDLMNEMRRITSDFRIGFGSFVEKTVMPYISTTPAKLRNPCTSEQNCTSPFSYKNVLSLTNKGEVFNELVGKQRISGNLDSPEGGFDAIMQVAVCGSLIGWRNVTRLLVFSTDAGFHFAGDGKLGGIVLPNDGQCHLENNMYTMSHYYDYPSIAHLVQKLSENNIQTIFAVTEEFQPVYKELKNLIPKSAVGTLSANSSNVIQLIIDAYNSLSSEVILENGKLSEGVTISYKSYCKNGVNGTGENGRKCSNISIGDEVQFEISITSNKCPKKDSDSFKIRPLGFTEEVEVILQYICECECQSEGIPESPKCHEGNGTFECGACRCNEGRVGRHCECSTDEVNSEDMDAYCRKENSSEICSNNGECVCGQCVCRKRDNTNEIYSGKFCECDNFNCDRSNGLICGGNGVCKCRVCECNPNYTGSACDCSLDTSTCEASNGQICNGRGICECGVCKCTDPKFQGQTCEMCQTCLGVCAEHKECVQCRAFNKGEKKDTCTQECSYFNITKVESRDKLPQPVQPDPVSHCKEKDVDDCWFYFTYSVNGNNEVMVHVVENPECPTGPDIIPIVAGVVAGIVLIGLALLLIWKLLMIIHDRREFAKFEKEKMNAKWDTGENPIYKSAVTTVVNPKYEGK
Integrin alpha-5/beta-1, sequence (P08648 42-894 limits assumed): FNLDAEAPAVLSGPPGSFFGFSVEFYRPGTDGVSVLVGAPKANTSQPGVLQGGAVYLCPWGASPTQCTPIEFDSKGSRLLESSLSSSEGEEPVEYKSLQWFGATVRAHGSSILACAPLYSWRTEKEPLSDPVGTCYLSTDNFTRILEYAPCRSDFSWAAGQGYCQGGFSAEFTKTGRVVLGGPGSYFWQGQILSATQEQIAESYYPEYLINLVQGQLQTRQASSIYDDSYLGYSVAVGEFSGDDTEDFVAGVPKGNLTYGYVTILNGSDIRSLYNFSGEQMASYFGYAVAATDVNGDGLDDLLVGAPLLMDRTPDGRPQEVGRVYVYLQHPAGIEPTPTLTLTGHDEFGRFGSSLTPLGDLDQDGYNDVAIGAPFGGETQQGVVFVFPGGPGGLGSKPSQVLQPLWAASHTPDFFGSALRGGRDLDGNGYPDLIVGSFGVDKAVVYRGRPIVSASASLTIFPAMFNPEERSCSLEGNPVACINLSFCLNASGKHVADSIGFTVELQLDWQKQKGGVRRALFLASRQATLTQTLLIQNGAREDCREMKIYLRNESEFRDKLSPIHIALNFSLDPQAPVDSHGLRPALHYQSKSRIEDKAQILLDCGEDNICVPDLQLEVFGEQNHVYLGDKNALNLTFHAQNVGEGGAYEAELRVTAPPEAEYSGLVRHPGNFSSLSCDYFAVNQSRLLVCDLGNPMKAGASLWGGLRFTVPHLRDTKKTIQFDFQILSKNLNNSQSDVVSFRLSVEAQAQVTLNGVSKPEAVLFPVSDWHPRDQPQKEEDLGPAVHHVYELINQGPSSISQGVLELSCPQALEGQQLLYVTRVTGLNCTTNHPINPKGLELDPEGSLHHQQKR
Integrin alpha-5/beta-1, sequence (P08648 895-1049 limits assumed): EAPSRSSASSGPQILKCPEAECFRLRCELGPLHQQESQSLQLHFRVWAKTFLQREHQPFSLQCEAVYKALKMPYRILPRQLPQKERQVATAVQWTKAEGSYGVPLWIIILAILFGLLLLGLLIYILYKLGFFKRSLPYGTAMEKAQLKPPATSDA

Compound: NC(N)=NCCC[C@H](N)C(=O)NCC(=O)N[C@@H](CC(=O)O)C(=O)N[C@@H](Cc1c[nH]c2ccccc12)C(=O)O (H-RGDW-OH)
IC50 (Integrin alpha-V/beta-3 [1]): 34 µM | IC50 (Integrin alpha-V/beta-3 [2]): 14 µM | IC50 (Integrin alpha-5/beta-1): 27 µM

Compound: CC(C)(C)NCC(O)COc1ccc(C[C@H](NC(=O)OCc2ccccc2)C(=O)O)cc1 (stereo partly drawn)
IC50 (Integrin alpha-V/beta-3 [1]): > 300 µM | IC50 (Integrin alpha-V/beta-3 [2]): > 300 µM | IC50 [4]: > 300 µM

Compound: O=C(O)[C@H](Cc1ccc(OCCCCC2CCNCC2)cc1)NS(=O)(=O)Cc1ccccc1
IC50 [3]: 0.018 µM

Compound: CCCCS(=O)(=O)N[C@@H](Cc1ccc(OCCCCCCN)cc1)C(=O)O
IC50 (Integrin alpha-V/beta-3 [1]): 330 µM | IC50 [3]: 0.78 µM | IC50 (Integrin alpha-V/beta-3 [2]): 150 µM | IC50 (Integrin alpha-5/beta-1): > 500 µM

Compound: CCCCCC(=O)N[C@@H](Cc1ccc(OCCCCC2CCNCC2)cc1)C(=O)O
IC50 [3]: 0.035 µM

Compound: O=C(N[C@@H](Cc1ccc(OCCCCC2CCNCC2)cc1)C(=O)O)OCc1ccccc1
IC50 (Integrin alpha-V/beta-3 [1]): 158 µM | IC50 [3]: 0.26 µM | IC50 (Integrin alpha-V/beta-3 [2]): 56 µM | IC50 [4]: 300 µM

Compound: NCCCCCCOc1ccc(CCC(=O)O)cc1
inhibition [5]: 12%

Results, then the compound that gave them:

IC50 [3]: 26 µM
Compound: NCCCCCCOc1ccc(C[C@H](NC(=O)OCc2ccccc2)C(=O)O)cc1

IC50 (Integrin alpha-V/beta-3 [2]): 62 µM
Compound: CCCCS(=O)(=O)N[C@@H](Cc1ccc(OCCCCC2CCNCC2)cc1)C(=O)O [TIROFIBAN]

IC50 [3]: 8 µM
Compound: NCCCCCCOc1ccc(C[C@H](NC(=O)CCc2ccccc2)C(=O)O)cc1

IC50 (Integrin alpha-V/beta-3 [1]): 315 µM | IC50 (Integrin alpha-V/beta-3 [2]): 147 µM | IC50 (Integrin alpha-5/beta-1): > 450 µM
Compound: NCCCCCCCOc1ccc(C[C@H](NC(=O)OCc2ccccc2)C(=O)O)cc1
